Experimental data: publication PMC3601557 (Chemistry & biology, 2012)
Entries after “also recorded” stand apart in the source; their conditions may differ.

Experiments:
FP2, FP2′, and FP3 = assay: Competitive ABPP with Cy5-DCG-04 in parasite lysates; format: biochemical, P. falciparum; conditions: D10 lysates, 30 min preincubation, 1 µM Cy5-DCG-04 1 hr
red blood cells (RBCs) = conditions: even at the highest tested concentrations (>25 µM); ref Conroy et al., 2010; cited from earlier work
FP1 [1] = molecular target: T1, FP1 (Plasmodium falciparum, UniProt P25805); assay: Falcipain inhibition in living parasites; format: cell-based, P. falciparum
T1 sequence (P25805 333-569): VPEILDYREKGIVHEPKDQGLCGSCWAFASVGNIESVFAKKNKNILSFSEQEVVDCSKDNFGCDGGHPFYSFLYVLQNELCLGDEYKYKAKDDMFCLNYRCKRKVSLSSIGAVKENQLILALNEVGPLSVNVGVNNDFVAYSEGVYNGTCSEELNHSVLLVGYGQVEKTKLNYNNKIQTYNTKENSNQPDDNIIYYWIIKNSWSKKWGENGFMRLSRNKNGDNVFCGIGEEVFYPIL

[2] = tested on: proteins in the 28 kDa region (food vacuole falcipains); assay: Labeling of intact schizonts with rhodamine probes; format: cell-based, P. falciparum; conditions: pretreatment with 10 µM nonfluorescent compound, then 10 µM RhSym4 1 hr
Method in brief: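 Purified schizonts were pretreated with 10 µM nonfluorescent competitor or DMSO. They were then incubated 1 hr with 10 µM rhodamine-tagged probe in PBS. Samples were boiled in loading buffer, proteins resolved by SDS-PAGE, and labelled bands detected by flatbed fluorescence scanning.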

FP1 [3] = molecular target: T1, FP1; assay: Competitive ABPP with Cy5-DCG-04 in parasite lysates; format: biochemical, P. falciparum; conditions: D10 lysates, 30 min preincubation, 1 µM Cy5-DCG-04 1 hr
Method in brief: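 Trophozoites were harvested 36 hr post-invasion, freed from RBCs with saponin, and extracted in PBS with 1% NP40. Soluble lysate was diluted 1:10 in acetate buffer (50 mM sodium acetate, 5 mM MgCl2, 5 mM DTT) and pretreated 30 min with test compound over a concentration range. Then 1 µM Cy5-DCG04 was added for 1 hr. Reactions were boiled in loading buffer, resolved by SDS-PAGE, and scanned for in-gel fluorescence.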

[4] = tested on: P. falciparum ring stage parasites (food vacuole); assay: Phenotypic characterization of treated ring stage parasites; format: cell-based; conditions: 24 hr, Giemsa smears
Method in brief: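 Synchronized ring-stage cultures (2% parasitemia) were treated with a range of test compound concentrations or DMSO for 24 hr. Morphology was then examined on Giemsa-stained thin blood smears, and the food vacuole defect was scored as enlargement of this acidic organelle.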

[5] = molecular target: T2, recombinantly produced FP3 (Plasmodium falciparum, UniProt Q8IIL0); assay: Kinetics of substrate turnover inhibition; format: biochemical, P. falciparum
T2 sequence (Q8IIL0 243-492): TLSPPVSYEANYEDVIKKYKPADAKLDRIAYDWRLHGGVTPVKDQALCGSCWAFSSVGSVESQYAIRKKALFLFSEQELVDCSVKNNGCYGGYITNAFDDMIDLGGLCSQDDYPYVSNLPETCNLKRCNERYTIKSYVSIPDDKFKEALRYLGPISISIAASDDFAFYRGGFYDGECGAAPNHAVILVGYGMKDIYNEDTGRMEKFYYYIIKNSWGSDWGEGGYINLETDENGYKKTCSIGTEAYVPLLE
Method in brief: (§1)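 Fluorescence (ex 350 nm, em 460 nm) was followed for 2 hr at several inhibitor concentrations. Turnover relative to DMSO controls (v/v0) was fitted to an irreversible inhibition model; ki = kobs/[I].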

[6] = molecular target: T3, recombinantly produced FP2 (Plasmodium falciparum, UniProt Q8I6U4); assay: Kinetics of substrate turnover inhibition; format: biochemical, P. falciparum
T3 sequence (Q8I6U4 244-484): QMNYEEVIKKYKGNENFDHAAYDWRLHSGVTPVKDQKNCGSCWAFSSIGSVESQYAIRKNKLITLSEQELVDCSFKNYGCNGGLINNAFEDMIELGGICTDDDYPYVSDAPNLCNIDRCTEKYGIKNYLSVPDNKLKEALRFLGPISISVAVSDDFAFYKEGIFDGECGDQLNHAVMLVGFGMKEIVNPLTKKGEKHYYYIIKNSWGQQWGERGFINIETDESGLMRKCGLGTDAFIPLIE
Method in brief: as §1

DPAP1 = molecular target: T4, DPAP1 (Plasmodium falciparum, UniProt Q8IIJ9); assay: Competitive ABPP with Cy5-DCG-04, DPAP1 labeling; format: cell-based, P. falciparum
T4 sequence (Q8IIJ9 370-599 limits assumed): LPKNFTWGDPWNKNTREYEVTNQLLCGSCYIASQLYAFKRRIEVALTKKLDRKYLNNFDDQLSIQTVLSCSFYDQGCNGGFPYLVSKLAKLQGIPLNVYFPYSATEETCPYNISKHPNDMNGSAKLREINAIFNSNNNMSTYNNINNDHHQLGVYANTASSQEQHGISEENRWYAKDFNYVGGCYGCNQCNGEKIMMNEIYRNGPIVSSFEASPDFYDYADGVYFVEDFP
T4 sequence (Q8IIJ9 600-700 limits assumed): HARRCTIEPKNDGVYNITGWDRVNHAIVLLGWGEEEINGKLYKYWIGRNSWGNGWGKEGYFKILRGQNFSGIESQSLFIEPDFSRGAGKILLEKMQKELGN
T4 sequence (Q8IIJ9 28-209 limits assumed): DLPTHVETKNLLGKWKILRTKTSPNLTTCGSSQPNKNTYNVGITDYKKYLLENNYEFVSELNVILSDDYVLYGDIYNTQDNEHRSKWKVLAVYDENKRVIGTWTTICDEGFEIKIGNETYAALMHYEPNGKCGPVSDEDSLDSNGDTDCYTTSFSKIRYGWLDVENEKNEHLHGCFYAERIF
Method in brief: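 A P. falciparum culture at 20% parasitemia and 2% hematocrit was exposed to graded test compound for 1 hr. Aliquots were lysed with 0.15% saponin in PBS. Parasite pellets were labelled for 1 hr with 1 µM Cy5-DCG04 in acetate buffer containing 1% NP40. After SDS-PAGE, DPAP1 band fluorescence was quantified and fitted to a sigmoidal dose-response curve to give IC50.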

[7] = tested on: cathepsins B, H, S, and Z; format: cell-based; conditions: mouse macrophages, 5 µM
Method in brief: (§2)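 Bone marrow-derived mouse macrophages were preincubated with 0.5 or 5 µM test compound. Residual protease activity was then read in protein extracts by labelling with either a broad papain-like cysteine protease activity-based probe (cathepsins) or a proteasome-specific activity-based probe (proteasome).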

[8] = tested on: P. falciparum D10 parasites; assay: P. falciparum replication assay; format: cell-based
cathepsin L = cathepsin L (Mus musculus, UniProt P06797); format: cell-based; conditions: mouse macrophages, 0.5 µM
Chain of cathepsin L (P06797 114-334): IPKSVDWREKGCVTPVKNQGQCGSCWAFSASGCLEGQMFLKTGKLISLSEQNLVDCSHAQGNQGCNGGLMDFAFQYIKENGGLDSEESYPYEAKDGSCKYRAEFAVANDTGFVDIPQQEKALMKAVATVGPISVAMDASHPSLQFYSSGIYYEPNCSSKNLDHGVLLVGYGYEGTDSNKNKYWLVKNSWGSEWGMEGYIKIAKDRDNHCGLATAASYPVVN
Method in brief: as §2

DPAP3 = assay: Competitive ABPP with DPAP activity-based probe FY01; format: biochemical, P. falciparum; conditions: competitive ABPP with FY01, Figure S3
proteasome = format: cell-based; conditions: mouse macrophages preincubated with 0.5 µM and 5 µM
Method in brief: as §2

## CC[C@H](C)[C@@H](C(=O)O[C@@H](CC(C)C)C(=O)N[C@@H](CC(C)C)C(=O)N[C@@H](C)/C=C/C(=O)N1C(=O)C=C(OC)[C@@H]1C)N(C)C [Sym4, symplostatin 4]
FP2, FP2′, and FP3
  concentration inhibiting Cy5-DCG-04 labeling of FP2, FP2′, and FP3: 1.5 nM
Red blood cells (RBCs)
  lysis of red blood cells: no lysis
FP1 [1]
  IC50: 140 ± 23 nM
[2]
  competition of RhSym4 labeling: sensitive to preincubation
FP1 [3]
  concentration inhibiting Cy5-DCG-04 labeling of FP1: > 1.6 µM
[4]
  concentration causing swollen food vacuole phenotype: 0.1 µM
[5]
  mode of inhibition: irreversible inhibitor
[6]
  mode of inhibition: irreversible inhibitor
DPAP1; competitive ABPP with Cy5-DCG04, Figure 4
  inhibition of DPAP1: neither DPAP1 (Figure 4) nor DPAP3 (Figure S3) is inhibited
DPAP1; living parasites, 1 hr, at 1 µM
  inhibition of DPAP1: did not inhibit
[7]
  inhibition of cathepsins B, H, S, and Z: also inhibited; also recorded: required ten times higher concentrations (i.e., 5 µM) to reach the same inhibition level
[8]; EC50 0.7 µM versus 0.1 µM
  fold higher concentration for parasite killing than for food vacuole defect: 7 fold
[8]; replication assay, 75 hr
  fold more potent than Sym4^mmp → Ala (EC50): 40 fold
Cathepsin L
  inhibition of cathepsin L: inhibit; also recorded: inhibits a large portion
DPAP3
  inhibition of DPAP3: neither DPAP1 (Figure 4) nor DPAP3 (Figure S3) is inhibited
proteasome
  inhibition of the proteasome: did not inhibit; also recorded: does not inhibit
